Experimental data as given in paper PMC4059944 (Nature, 2014).

Experiments:
Ctf4CTD = test: Fluorescence polarization; format: binding, yeast (S. cerevisiae); settings: fluorescence anisotropy, 25°C, 20 mM HEPES pH 7.2, 140 mM KCl, 5% (w/v) glycerol; 40 nM (Sld5) or 50 nM (Pol1) fluorescein-labeled peptide; mean of three independent experiments
[1] = Multi-angle laser scattering; format: physicochemical, yeast (S. cerevisiae); settings: size exclusion chromatography - MALS
Summary of the method: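 Recombinant His-tagged full-length yeast Ctf4, expressed in E. coli BL21(DE3)-CodonPlus (1 mM IPTG, 37°C, 2 h), purified by Ni-NTA, Mono Q ion exchange and Superdex 200 gel filtration. About 100 μg loaded onto an HPLC size-exclusion column equilibrated in 150 mM NaCl, 20 mM Tris pH 8.0, 1 mM DTT. Eluate read by 8-angle light scattering and refractive index detectors.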

CMG helicase = settings: yeast cells; cited from earlier work
[2] = biological target: T1, GINSPsf1ΔC (Strep III-tagged, for electron microscopy) (S. cerevisiae, UniProt Q12146 1-194; Q12488 1-164; P40359 1-213; Q03406 1-294); test: negative-stain single-particle electron microscopy
T1 sequence 1: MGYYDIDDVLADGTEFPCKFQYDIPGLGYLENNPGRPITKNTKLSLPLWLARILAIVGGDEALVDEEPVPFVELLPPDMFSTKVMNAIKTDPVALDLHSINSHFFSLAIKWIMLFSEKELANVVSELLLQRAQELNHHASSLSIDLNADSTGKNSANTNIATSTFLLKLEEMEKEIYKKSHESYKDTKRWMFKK
T1 sequence 2: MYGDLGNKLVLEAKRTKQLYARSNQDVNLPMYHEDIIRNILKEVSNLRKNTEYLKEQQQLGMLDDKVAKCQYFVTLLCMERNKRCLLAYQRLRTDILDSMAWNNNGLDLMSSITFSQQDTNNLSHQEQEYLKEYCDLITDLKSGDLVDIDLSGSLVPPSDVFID
T1 sequence 3: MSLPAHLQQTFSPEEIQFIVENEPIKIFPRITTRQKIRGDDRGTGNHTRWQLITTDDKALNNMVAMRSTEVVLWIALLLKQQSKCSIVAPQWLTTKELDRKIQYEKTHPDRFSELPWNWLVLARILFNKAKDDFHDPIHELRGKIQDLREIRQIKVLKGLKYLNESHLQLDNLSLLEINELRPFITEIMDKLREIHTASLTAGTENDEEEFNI
T1 sequence 4: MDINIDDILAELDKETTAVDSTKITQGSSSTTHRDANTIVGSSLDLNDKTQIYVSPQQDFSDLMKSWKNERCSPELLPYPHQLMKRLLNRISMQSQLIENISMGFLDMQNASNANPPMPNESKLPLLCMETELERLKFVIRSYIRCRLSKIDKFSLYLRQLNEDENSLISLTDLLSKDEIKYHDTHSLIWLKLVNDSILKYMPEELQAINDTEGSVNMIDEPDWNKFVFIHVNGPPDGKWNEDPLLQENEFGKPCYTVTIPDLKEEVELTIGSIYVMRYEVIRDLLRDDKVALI

[3] = biological target: the molecule itself; test: negative-stain single-particle electron microscopy

## 1- MDINIDDILAELDKETTAV -19 [Ctf4-binding sequence of Sld5]
Ctf4CTD
  tighter association with Ctf4 compared to Pol1 (fold): ~ 5 fold

B1: Ctf4: full-length yeast Ctf4 protein (protein)
chain: MVSVIDKLVFDFGGKTLVSLAPDNNTLCVANKNGLTKILKTNNPEEEPETLDSSKLVSSIKCYSNSHFLMTTMQGDALRYNIDSSQEELLARFALPLRDCCVIHSGKMAVFGGDDLELILLELDDETHKKHAIKIDEQVSQISYNSQMNILAVSMINGKVQIFSLTSTIPNKVHELNDYIVANSYDDTHRDKILSNMMDDIDKDNDNDLSETADPDENNVADPEFCAANRICTRVAWHPKGLHFALPCADDTVKIFSIKGYSLQKTLSTNLSSTKAHFIDLQFDPLRGTYIAAVDLNNKLTVWNWETSEIHYTREFKRKITNIAWKIQADSKTLDLVLGTWSGSIAIVQNLAESVVSNIPDQSVAESSTKHGLFVDSESDLENLEGNDDINKSDKLFSDITQEANAEDVFTQTHDGPSGLSEKRKYNFEDEEDFIDDDDGAGYISGKKPHNEHSYSRVHKTHSFPISLANTGKFRYMPFSPAGTPFGFTDRRYLTMNEVGYVSTVKNSEQYSITVSFFDVGRFREYHFEDLFGYDLCFLNEKGTLFGQSKTGQIQYRPHDSIHSNWTKIIPLQAGERITSVAATPVRVIVGTSLGYFRSFNQFGVPFAVEKTSPIVALTAQNYRVFSVHYSQFHGLSYSLSELGTSSKRYYKRECPLPMSLPNINSDMKKDANLDYYNFNPMGIKSLFFSSYGDPCIFGSDNTLLLLSKWRSPEESKWLPILDSNMEIWKMSGGKETTDIHVWPLALAYDTLNCILVKGKHIWPEFPLPLPSEMEIRMPVFVKSKLLEENKAILNKKNEIGADTEAEEGEEDKEIQIPVSMAAEEEYLRSKVLSELLTDTLENDGEMYGNENEVLAALNGAYDKALLRLFASACSDQNVEKALSLAHELKQDRALTAAVKISERAELPSLVKKINNIREARYEQQLK
[1]
  oligomeric state in solution (MALS): stable homotrimers in solution
[1]; listed as full-length Ctf4
  oligomeric state in solution (MALS): stable trimer in solution
CMG helicase
  salt concentration resisted by association of Ctf4 with CMG: ≥ 700 mM

B2: Ctf4 N-terminal deletion (Ctf4CTD, aa 461-927) (domain or fragment)
chain: THSFPISLANTGKFRYMPFSPAGTPFGFTDRRYLTMNEVGYVSTVKNSEQYSITVSFFDVGRFREYHFEDLFGYDLCFLNEKGTLFGQSKTGQIQYRPHDSIHSNWTKIIPLQAGERITSVAATPVRVIVGTSLGYFRSFNQFGVPFAVEKTSPIVALTAQNYRVFSVHYSQFHGLSYSLSELGTSSKRYYKRECPLPMSLPNINSDMKKDANLDYYNFNPMGIKSLFFSSYGDPCIFGSDNTLLLLSKWRSPEESKWLPILDSNMEIWKMSGGKETTDIHVWPLALAYDTLNCILVKGKHIWPEFPLPLPSEMEIRMPVFVKSKLLEENKAILNKKNEIGADTEAEEGEEDKEIQIPVSMAAEEEYLRSKVLSELLTDTLENDGEMYGNENEVLAALNGAYDKALLRLFASACSDQNVEKALSLAHELKQDRALTAAVKISERAELPSLVKKINNIREARYEQQLK
[2]
  binding result: binds
[3]
  stoichiometry N: 3
